Measurements taken from ChEMBL document CHEMBL1949610, “Selection of cyclic-peptide inhibitors targeting Aurora kinase A: problems and solutions” (Bioorg Med Chem, 2011).
The source made the active and inactive calls. The rule behind the calls is not given here. Positions of bridges follow the written chain, without caps; N, C: chain ends. Residues, ends and D or L forms follow the SMILES beside them.

How the values were obtained:
[1] = target: T1, Aurora kinase A (Homo sapiens) (UniProt O14965); assay: Un-competitive inhibition of human aurora A using kemptide as substrate by double reciprocal plot analysis
T1 sequence (whole entry): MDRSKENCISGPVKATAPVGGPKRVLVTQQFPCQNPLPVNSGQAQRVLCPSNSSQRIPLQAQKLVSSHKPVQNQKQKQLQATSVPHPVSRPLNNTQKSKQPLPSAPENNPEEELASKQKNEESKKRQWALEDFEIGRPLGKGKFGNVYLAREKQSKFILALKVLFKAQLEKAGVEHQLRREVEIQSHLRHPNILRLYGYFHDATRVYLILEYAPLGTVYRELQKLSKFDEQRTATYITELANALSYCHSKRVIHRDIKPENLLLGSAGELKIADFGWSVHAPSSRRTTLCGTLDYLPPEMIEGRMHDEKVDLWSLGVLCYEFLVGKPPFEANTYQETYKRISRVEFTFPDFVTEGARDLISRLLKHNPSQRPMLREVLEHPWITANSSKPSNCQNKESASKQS
Outline: (§1)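 Kinetics run in duplicate: 0.5 nM Aurora A, 100 μM [γ-³²P]ATP, Kemptide at 25, 50 and 200 μM, inhibitor at 0, 10 and 50 μM, in 20 mM MOPS, 10 mM MgCl, pH 7, 0.01% BSA, 2.5% DMSO. Data shown as double-reciprocal plots and fit to competitive, noncompetitive, mixed and uncompetitive models.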

[2] = target: T2, Aurora kinase A (Homo sapiens, UniProt O14965); assay: Mixed type inhibition of human aurora A using kemptide as a substrate by double reciprocal plot analysis; outline: as §1
T2 sequence (O14965 whole entry): T1 sequence (whole entry)

[3] = target: T1, Aurora kinase A (Homo sapiens); assay: Inhibition of human aurora A assessed as [gamma-33P]ATP incorporation into kemptide substrate at 10 uM after 40 mins by liquid scintillation counting
[4] = Inhibition of PKA assessed as [gamma-33P]ATP incorporation into kemptide substrate at 10 uM after 40 mins by liquid scintillation counting
[5] = target: Dual specificity protein kinase CLK2 (Homo sapiens) (UniProt P49760); assay: Inhibition of CLK2 assessed as [gamma-33P]ATP incorporation into AKRRRLSSLRA substrate at 10 uM after 40 mins by liquid scintillation counting
Dual specificity protein kinase CLK2 (Homo sapiens), sequence (P49760 whole entry, looked up): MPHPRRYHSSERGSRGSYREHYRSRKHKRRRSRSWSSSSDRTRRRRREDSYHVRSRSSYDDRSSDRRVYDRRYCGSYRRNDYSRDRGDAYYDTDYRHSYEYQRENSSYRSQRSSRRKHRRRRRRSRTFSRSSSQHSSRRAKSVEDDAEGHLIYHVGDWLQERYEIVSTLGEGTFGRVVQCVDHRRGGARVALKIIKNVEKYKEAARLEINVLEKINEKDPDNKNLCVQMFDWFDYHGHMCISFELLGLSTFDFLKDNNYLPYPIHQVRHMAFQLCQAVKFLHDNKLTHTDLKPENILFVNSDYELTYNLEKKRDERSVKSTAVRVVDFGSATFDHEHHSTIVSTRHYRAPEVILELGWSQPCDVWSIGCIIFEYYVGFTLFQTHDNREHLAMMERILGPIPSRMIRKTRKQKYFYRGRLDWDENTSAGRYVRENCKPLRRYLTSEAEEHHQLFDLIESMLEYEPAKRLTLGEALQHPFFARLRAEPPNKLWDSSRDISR

[6] = target: T1, Aurora kinase A (Homo sapiens); assay: Competitive inhibition of human aurora A using kemptide as a substrate by double reciprocal plot analysis; outline: as §1

SMILES: CC(C)C[C@@H]1NC(=O)[C@H](Cc2c[nH]c3ccccc23)NC(=O)[C@H](Cc2c[nH]c3ccccc23)NC(=O)[C@@H]2CCCN2C(=O)[C@H](CCCNC(=N)N)NC(=O)[C@H]([C@@H](C)O)NC(=O)[C@@H](N)CSSC[C@@H](C(=O)NCC(N)=O)NC1=O (H-CTRPWWLCG-NH2; disulfide 1-8)
- Kiuc [1]: 17.6 µM
- Ki [2]: 27.2 µM
- inhibition [3]: Active
- inhibition [4]: inactive
- inhibition [5]: inactive
- Kic [6]: 10.4 µM

SMILES: CC(C)C[C@@H]1NC(=O)[C@H](Cc2ccccc2)NC(=O)[C@H](CCCNC(=N)N)NC(=O)[C@@H]2CCCN2C(=O)[C@@H](N)CSSC[C@@H](C(=O)NCC(N)=O)NC(=O)[C@H](Cc2c[nH]c3ccccc23)NC(=O)[C@@H]2CCCN2C1=O (H-CPRFLPWCG-NH2; disulfide 1-8)
- inhibition [3]: Active
- inhibition [4]: inactive
- inhibition [5]: inactive
